An excerpt weighted towards active compounds, which were near 3.5% of everything screened.
RGS4 pot: RGS4 potentiators or activators, primary screen, cell-based, HEK293 M3R inducible RGS4, calcium flux; AID 463111, 2010; hit rate 0.92% among 310,000; B-score at 10 µM; carbachol calcium flux Fluo4; active compounds read low;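 active = B-score of the integrated calcium signal more than 4 SD below the library mean, with starting fluorescence not abnormally high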;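 also: negative B-score means reduced calcium response which marks RGS4 activation or potentiation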
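Reagent: ECmax carbachol challenge; Test system: M3R-expressing HEK293 line, RGS4 induced by doxycycline; Schedule: overnight RGS4 induction, 30 min dye load 37 °C, 20 min compound RT; Detection: calcium dye Fluo4 fluorescence; Read-out: Agonist-evoked peak-minus-minimum fluorescence over baseline, integrated ratio, B score.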
RGS4 block: RGS4 inhibitors, primary screen, cell-based, HEK293 M3R inducible RGS4, calcium flux; B-score at 10 µM; hit rate 0.45% among 310,000; Regulator of G-protein signaling 4 (Homo sapiens), P49798; Fluo-4 calcium flux; active compounds read high; triggered by carbachol at its EC20;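 active = B-score, a plate-corrected calcium signal, over three deviations above library mean, with baseline fluorescence within five deviations of library mean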;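 also: RGS4 expression induced by doxycycline in cells with stable M3 receptor; B-score is computed from the integrated fluorescence ratio over baseline after carbachol; higher B-score means a larger calcium signal and so more RGS4 inhibition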
Target sequence (P49798 whole entry, looked up): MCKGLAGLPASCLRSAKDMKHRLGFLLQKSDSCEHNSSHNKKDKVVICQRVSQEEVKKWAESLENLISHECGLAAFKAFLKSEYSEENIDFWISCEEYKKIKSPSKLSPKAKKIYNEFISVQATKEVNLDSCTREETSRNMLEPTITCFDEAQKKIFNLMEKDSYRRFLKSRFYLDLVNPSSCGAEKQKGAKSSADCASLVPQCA
MrgX1 agonist: agonists of human MrgX1 receptor, primary screen, HEK293 cells, Fluo-4 calcium flux | Mas-related G-protein coupled receptor member X1 (Homo sapiens), Q96LB2 | Fluo-4 calcium fluorescence, agonist mode; active compounds read high | B-score at 10 µM | hit rate 0.44% among 310,000 | AID 588627, 2011;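 active = calcium response B-score plate-corrected fluorescence ratio at least 3 library SD, with starting fluorescence B-score inside 5 SD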
Target sequence (Q96LB2 whole entry, looked up): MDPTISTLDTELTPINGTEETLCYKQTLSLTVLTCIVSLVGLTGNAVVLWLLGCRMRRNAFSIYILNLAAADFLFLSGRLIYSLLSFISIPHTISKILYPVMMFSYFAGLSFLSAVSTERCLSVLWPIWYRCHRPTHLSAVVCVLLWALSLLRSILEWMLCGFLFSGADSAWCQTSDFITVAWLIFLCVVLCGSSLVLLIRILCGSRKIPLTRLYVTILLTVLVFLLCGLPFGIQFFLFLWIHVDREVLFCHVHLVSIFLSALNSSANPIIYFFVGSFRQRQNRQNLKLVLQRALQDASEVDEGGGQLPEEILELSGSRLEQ
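Test system: Stable human MrgX1 HEK293 cell line | Schedule: Overnight plating before 1 h dye loading | Read-out basis: Baseline-normalised fluorescence change ratio, B-scored | Detection: Kinetic calcium dye fluorescence, Fluo-4 NW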
MrgX1 antag: antagonists of human MrgX1 receptor, primary screen, HEK293 cells, Fluo-4 calcium flux. BAM8-22 antagonism; active compounds read low. Mas-related G-protein coupled receptor member X1 (Homo sapiens), Q96LB2. hit rate 1.3% among 310,000. AID 588676, 2011. B-score at 10 µM;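 active = calcium-response B-score plate-corrected more than 3 library SD below zero, starting fluorescence within 5 deviations, no agonist response on first addition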;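 also: peak minus trough fluorescence over baseline after final BAM8-22 challenge near maximal dose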
MrgX1 allo act: positive allosteric modulators of MrgX1, primary screen, HEK293 cells, Fluo-4 calcium flux | Mas-related G-protein coupled receptor member X1 (Homo sapiens), Q96LB2 | AID 588675, 2011 | B-score at 10 µM | FDSS; active compounds read high | hit rate 0.63% among 310,000;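 active = plate-corrected calcium response at least 3 library SD above typical, normal starting fluorescence, not activating the receptor alone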;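 also: compound read alongside a low EC10 to EC30 dose of BAM8-22 agonist; peak minus trough fluorescence over baseline measured at the second addition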
Large screens that a line does not name were inactive.

Fc1ccc(C2CCNCC2COc2ccc3c(c2)OCO3)cc1 (stereo unspecified)	RGS4 pot -8.75
CCCc1ccc(/C=C2\C(=O)c3ccccc3C(O)=C2C(=O)OCC)cc1	MrgX1 antag -7
Cn1nc(-c2ccc(C(=O)NC3CCCCC3)cc2)c2ccccc2c1=O	MrgX1 allo act 9.5
CCOc1cc(/C=C2\C(=O)N(c3ccc(C(N)=O)cc3)N=C2C)ccc1OC(=O)c1cccs1	none
O=C(CN(C(=O)c1csnn1)c1cccc2ccccc12)NCc1ccccc1	none
CCC1(C(=O)c2ccccc2)C(c2ccc([N+](=O)[O-])cc2)C1(C(=O)OC)C(=O)OC (stereo unspecified)	MrgX1 agonist 27
O=C(CN1C(=O)NC2(CCCC2)C1=O)Nc1ccccc1	none
CC(=O)Nc1ccc(NC(=O)c2ccc(CN3CCc4ccccc4C3)cc2)cc1	none
CCOC(=O)CSc1nc2sc3c(c2c(=O)n1-c1ccc(OCC)cc1)CCN(C)C3	none
CCCCOc1ccc(Br)cc1/C(C)=N/NC1=NCCN1	RGS4 pot -8.11
O=C1S/C(=C\c2ccc(N3CCOCC3)o2)C(=O)N1c1ccccc1	RGS4 pot -7.6
Cc1ccc(C(=O)NCc2ccco2)cc1[N+](=O)[O-]	none
Cc1ccc(C2C=NN(c3ccccc3)C2=O)cc1 (stereo unspecified)	none
O=C1COc2ccc(S(=O)(=O)N3CCCC3)cc2N1	none
CCC1Oc2ccccc2N(CC(=O)NC2CC2)C1=O (stereo unspecified)	none
CCCCn1nc(C(=O)Oc2ccc3c(C)cc(=O)oc3c2)c2ccccc2c1=O	MrgX1 antag -6.6
CCC(Oc1ccc2c(=O)c(-c3ccccc3OC)coc2c1)C(=O)OCc1ccccc1 (stereo unspecified)	RGS4 pot -7.6
Cc1ccc(CN2C(=O)/C(=C\c3ccc(C(=O)NCc4cccnc4)cc3)Oc3ccccc32)cc1	MrgX1 antag -4.56
CCc1cc(=O)oc2cc(C)cc(O)c12	none
CCOC(=O)c1cnc2c(C)cccc2c1NCCc1ccc(OC)c(OC)c1	RGS4 pot -7.4
CCOC(=O)N1CCN(/C=C(\C#N)c2nc3ccccc3s2)CC1	MrgX1 antag -7.1
O=C(c1cc(-c2ccccc2)nc2ccccc12)N1CCN(c2ccccc2O)CC1	RGS4 pot -7.12
CSc1cccc(NC(=O)c2ccc(CN3CCc4ccccc4C3)cc2)c1	MrgX1 antag -8.21
Nc1c(C(=O)N/N=C/c2ccccc2Cl)oc2nc(-c3ccccc3)cc(-c3ccco3)c12	MrgX1 antag -7.66
Cc1cccc(NC(=O)c2ccc(N3C(=O)C4CCCCC4C3=O)cc2)c1C (stereo unspecified)	none
COc1ccccc1C(=O)NC(=O)COC(=O)Cn1[nH]c(=O)c2ccccc2c1=O	MrgX1 antag -4.52
Clc1ccc(N=c2ssnc2Cl)cc1	none
Cc1ccc(-c2nnc(N3CCN(C(=O)COc4cccc(C)c4)CC3)c3ccccc23)cc1	RGS4 pot -7.3
COc1cc(S(=O)(=O)Nc2ccc(C)cc2)ccc1N=Cc1c(C)[nH]n(-c2ccc(C)cc2)c1=O	none
CN1CC=C2C(C#N)=C(N)C(C#N)(C#N)C(c3cccc(Cl)c3Cl)C2C1 (stereo unspecified)	MrgX1 antag -5.5
Cc1ccc(-n2nnc3c(=O)oc4ccccc4c32)cc1	none
Clc1ccccc1C1Nc2cccc3cccc(c23)N1	none
C[C@H](Nc1ncnc2sc3c(c12)CCC3)C(=O)O	none
COc1ccc(CN=Cc2[nH]c3ccc(Br)c(Cl)c3c2O)cc1	MrgX1 agonist 37
CC1CCCN(c2nc(-c3cccnc3)nc3scc(-c4ccccc4)c23)C1 (stereo unspecified)	RGS4 pot -7.27
CC(=O)c1ccc(NC(=S)NC(NC(=O)c2ccco2)C(Cl)(Cl)Cl)cc1 (stereo unspecified)	MrgX1 allo act 7.6
O=C(c1ccco1)N1CCN(C(=O)C2Cc3ccccc3CN2S(=O)(=O)c2ccc(F)cc2)CC1 (stereo unspecified)	none
COc1ccccc1C1NC=C([N+](=O)[O-])C=C1[N+](=O)[O-] (stereo unspecified)	MrgX1 agonist 29
CCOc1cc(CN2CCCCC2)ccc1OC	none
CCCn1c(N2CCN(C(=O)Nc3ccccc3)CC2)nc2ccccc21	none
COc1cccc(-n2nnnc2SCC(=O)Nc2ccccc2OC)c1	none
CCOc1ccc(OCCOC(=O)C2CCN(S(=O)(=O)c3ccc(C)c(C)c3)CC2)cc1	none
O=C(C[n+]1cc(-c2ccc(Cl)cc2)n2c1CCCCC2)c1ccccc1	none
Cc1noc(C)c1COc1ccc(C(=O)Nc2cccnc2)cc1	RGS4 pot -7.4 (no result: MrgX1 agonist, MrgX1 antag, MrgX1 allo act)
C=C[C@@]1(C)CC(=O)[C@]2(O)[C@@]3(C)[C@@H](O)CCC(C)(C)[C@@H]3[C@H](O)[C@H](OC(C)=O)[C@@]2(C)O1	MrgX1 allo act 10
COc1ccc(NC(=O)CSc2nnc(-c3ccccc3)n2N)cc1	none
CCCCCn1c(N2CCC(Cc3ccccc3)CC2)nc2c1c(=O)[nH]c(=O)n2C	RGS4 pot -9
O=[N+]([O-])c1ccc(NC(=S)NCc2ccc(F)cc2)cc1	MrgX1 agonist 27
O=C(O)/C=C/C(=O)NCc1ccccn1	MrgX1 antag -6.7
CCCCCNCc1ccc(Cl)cc1	none
Cc1ccc(C(c2sc3nc(C)nn3c2O)N2CCN(CCO)CC2)cc1 (stereo unspecified)	none
Cc1ccc(S(=O)(=O)N2[C@@H](c3ccccc3F)C(C(=O)O)=CC[C@H]2c2ccc(Cl)c(Cl)c2)cc1	MrgX1 allo act 12 (no result: RGS4 pot, RGS4 block)
COc1ccc(S(=O)(=O)n2nc(OC(=O)c3ccccc3)cc2N)cc1	none
Cn1c(=O)c(NCCO)c2c3c(cccc31)C(=O)c1ccccc1-2	RGS4 pot -12
COc1cc(/C=C/C(=O)NC(=O)c2ccccc2O)ccc1OC(C)=O	none
COc1ccccc1/C=C/C(=O)OCC(=O)NCc1ccco1	none
O=C(O)c1cccc(N/N=C/C2=C(Cl)c3cc(Cl)ccc3SC2)c1	none (no result: MrgX1 agonist, MrgX1 antag, MrgX1 allo act)
CCOC(=O)Cc1csc(NC(=O)c2csc(C)c2)n1	none
CCOc1cc2c(cc1/C=C/c1noc(C)c1[N+](=O)[O-])OC(C)C2 (stereo unspecified)	MrgX1 agonist 41
COc1ccc(N2CCN(C(CNC(=O)C(=O)NCCCn3ccnc3)c3ccco3)CC2)cc1 (stereo unspecified)	MrgX1 antag -4.9
CC1(C)Oc2ccc3ccc(=O)oc3c2/C(=C/NC2CCCCC2)C1=O	RGS4 pot -7.01
